# Experimental data reported in paper PMC8301577 (Clinical and Translational Science, 2021).
# Several values for one entry are separate records, joined by “and”; a condition that tells them apart may be missing. Equal values may be shown once. Entries after “also recorded” stand apart in the source; their conditions may differ.
# Columns and labels:
# healthy volunteers = test: Single-dose; assay type: in vivo, human
# Outline: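 Healthy non-smoking volunteers (8 CES1 G143E heterozygotes, 11 noncarriers) fasted overnight, then took a single 1 mg oral test compound dose with 240 ml water and fasted until 4 h post-dose. The maximal post-dose reduction was taken; mean ± SD.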
# CES1 G143E = conditions: cells transfected with the variant; cited from earlier work
# [1] = Stability of QC samples in human plasma; assay type: physicochemical; conditions: autosampler 4°C for 48 h or 3 successive freeze (−20°C) and thaw cycles
# Outline: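 Plasma QC samples held both analytes at 30, 300 and 1000 pg/ml, five replicates each. They were extracted by solid phase with deuterated internal standards and quantified by LC-MS/MS. Processed samples were tested after 48 h in the autosampler at 4°C, and QC samples after three freeze (−20°C)/thaw cycles, following FDA bioanalytical validation guidance.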
# Single-dose = assay type: in vivo, human; conditions: for CL: single oral dose 1 mg trandolapril, mean
# ACE = conditions: cited from earlier work
# [2] = cited from earlier work
# [3] = G/E, individual subjects (n=8), single oral dose 1 mg
# [4] = G/G, individual subjects (n=11), single oral dose 1 mg
# [5] = Mean ± SD (G/E), n=8, single oral dose 1 mg
# [6] = Mean ± SD (G/G), n=11, single oral dose 1 mg
smiles,measurement,setting,value
CCOC(=O)[C@H](CCc1ccccc1)N[C@@H](C)C(=O)N1[C@H](C(=O)O)C[C@H]2CCCC[C@@H]21 [Trandolapril],DBP Max reduction,healthy volunteers; [3],10 and 11 and 3 and 15 and 21 and 6 and 13
same,Heart rate Max reduction,healthy volunteers; [3],20 and 11 and 17 and 7 and 3 and 4 and 18
same,SBP Max reduction,healthy volunteers; [3],11 and 12 and 6 and 5 and 4 and 33
same,DBP Max reduction,healthy volunteers; [4],19 and 23 and 8 and 30 and 5 and 14 and 7 and 15 and 13
same,Heart rate Max reduction,healthy volunteers; [4],3 and −1 and 6 and 24 and 4 and −3 and 7 and 10 and 30 and 9
same,SBP Max reduction,healthy volunteers; [4],32 and 23 and 10 and 16 and 12 and 7 and 5 and 11
same,DBP Max reduction,healthy volunteers; [5],12 ± 6
same,Heart rate Max reduction,healthy volunteers; [5],12 ± 7
same,SBP Max reduction,healthy volunteers; [5],11 ± 9
same,DBP Max reduction,healthy volunteers; [6],15 ± 7
same,Heart rate Max reduction,healthy volunteers; [6],9 ± 10
same,SBP Max reduction,healthy volunteers; [6],14 ± 8
same,average maximum reduction of SBP in carriers less than in noncarriers,"healthy volunteers; abstract, not statistically significant",~ 22%
same,changes in heart rate after trandolapril administration,healthy volunteers; noncarrier and carrier group,no significant changes
same,time of maximal reduction of SBP and DBP after dosing,"healthy volunteers; noncarrier group, single oral dose 1 mg",6 to 8 h
same,maximum reduction of DBP in carrier group as percent of noncarrier group,"healthy volunteers; p = 0.26, not statistically significant",80.0%
same,maximum reduction of SBP in carrier group as percent of noncarrier group,"healthy volunteers; p = 0.54, not statistically significant",78.6%
same,catalytic activity of CES1 G143E on trandolapril activation,CES1 G143E,abolished; also recorded: completely impaired
same,stability of processed and QC samples,[1],stable
same,CL,Single-dose; CES1 143G/E (n=8),1027.58 L/h
same,CL,Single-dose; CES1 143G/G (n=11),893.90 L/h
"C[C@H](N[C@@H](CCc1ccccc1)C(=O)O)C(=O)N1[C@H](C(=O)O)C[C@H]2CCCC[C@@H]21 [Trandolaprilat, trandolaprilat]",potency at inhibiting ACE relative to parent compound trandolapril,ACE,approximately eight times more potent
same,stability of processed and QC samples,[1],stable
same,decrease of Cmax in G143E carriers relative to noncarriers,"Single-dose; 1 mg oral trandolapril, p = 0.17, not statistically significant",20%
same,decrease of AUC0–72 h in G143E carriers relative to noncarriers,"Single-dose; 1 mg oral trandolapril, p = 0.33, not statistically significant",15%
same,CL,Single-dose; CES1 143G/E (n=8),9.96 L/h
same,CL,Single-dose; CES1 143G/G (n=11),12.20 L/h
same,Tmax,"Single-dose; human, plasma, po, 1 mg",6.7 h
CCOC(=O)[C@H](CCc1ccccc1)N[C@@H](C)C(=O)N1CCC[C@H]1C(=O)O [enalapril],difference of PK parameters between G143E carriers and controls,"[2]; Danish volunteers, 6 carriers and 16 noncarriers",no significant difference
C[C@H](N[C@@H](CCc1ccccc1)C(=O)O)C(=O)N1CCC[C@H]1C(=O)O [enalaprilat],decrease of AUC0‐∞ in G143E carriers,"[2]; Finnish subjects, carriers = 10, noncarriers = 12, p = 0.049",20%
COC(=O)C(c1ccccc1)C1CCCCN1 (centres unmarked) [methylphenidate],mean AUC0‐∞ higher in G143E carriers than in controls,"[2]; Danish volunteers, 6 carriers and 16 noncarriers, p < 0.0001",152.4%
CCOC(=O)[C@H](CCc1ccccc1)N[C@@H](C)C(=O)N1Cc2ccccc2C[C@H]1C(=O)O [quinapril],impact of G143E on PKs,"[2]; Finnish subjects, carriers = 10, noncarriers = 12",no significant impact
